Measurements reported in ChEMBL document CHEMBL1155635, “New cytotoxic sesquiterpenes from the gorgonian Isis hippuris” (2000).
Converted amounts (≈) assume the structure as drawn.

test system: P388; assay: Cytotoxicity against mouse P388 cells by MTT method; type: functional; details: not given
In short: (§1)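 Modified MTT colorimetric assay. P-388 cells were a gift from an outside laboratory; A549 and HT-29 came from ATCC. Cells were treated at eight concentrations of pure compound, 50 to 5 × 10-6 µg/mL. Growth was expressed as percent of control incubations, run in triplicate. ED50 is the dose inhibiting cell growth by 50%.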

Question: For `C=C1[C@@H](O)C[C@H]2[C@@H]3CC[C@H](C)[C@]12CC3(C)C` [SUBEROSENOL A], which ED50 is on record?
Answer: The ED50 was <5 ×10⁻⁶ ug/ml.

Question: For `C[C@H]1CC[C@H]2[C@@H]3CC(=O)[C@H](C)[C@@]13CC2(C)C` [SUBEROSANONE], which ED50 is on record?
Answer: Its ED50 is <5 ×10⁻⁶ ug/ml.

same assay, conditions: Mus musculus, P388; read-out: ED50 (the source's name)

Question: With `C=C1[C@@H](OC(C)=O)C[C@H]2[C@@H]3CC[C@H](C)[C@]12CC3(C)C` [SUBEROSENOL A ACETATE] as the molecule, how does the EC50 read?
Answer: The EC50 was 0.0076 µg/mL.

Question: Which EC50 does the source give for `C=C1[C@H](OC(C)=O)C[C@H]2[C@@H]3CC[C@H](C)[C@]12CC3(C)C` [SUBEROSENOL B ACETATE] here?
Answer: The EC50 was 0.074 µg/mL.

Question: With `C=C1[C@H](O)C[C@H]2[C@@H]3CC[C@H](C)[C@]12CC3(C)C` [SUBEROSENOL B] as the molecule, how does the EC50 read?
Answer: Its EC50 is 3.4 µg/mL (≈ 15.4 µM).

Question: `C[C@@H]1CC(=O)[C@@]23[C@@H](C)C(C(=O)O)=C[C@]2(C)CC[C@@H]13` [SUBERGORGIC ACID] was tested. Which EC50 did it give?
Answer: The EC50 was 13.3 µg/mL (≈ 53.6 µM).

test system: A549; assay: Cytotoxicity against human A549 cells by MTT method; type: functional; details: read-out: ED50 (the source's name); in short: as §1

Question: With `C=C1[C@@H](OC(C)=O)C[C@H]2[C@@H]3CC[C@H](C)[C@]12CC3(C)C` [SUBEROSENOL A ACETATE] as the molecule, how does the EC50 read?
Answer: Its EC50 is 0.08 µg/mL.

Question: With `C=C1[C@H](OC(C)=O)C[C@H]2[C@@H]3CC[C@H](C)[C@]12CC3(C)C` [SUBEROSENOL B ACETATE] as the molecule, how does the EC50 read?
Answer: The EC50 was 0.36 µg/mL.

Question: Which EC50 does the source give for `C=C1[C@@H](O)C[C@H]2[C@@H]3CC[C@H](C)[C@]12CC3(C)C` [SUBEROSENOL A] here?
Answer: The EC50 was 0.0051 µg/mL (≈ 0.0231 µM).

Question: For `C[C@H]1CC[C@H]2[C@@H]3CC(=O)[C@H](C)[C@@]13CC2(C)C` [SUBEROSANONE], which EC50 is on record?
Answer: The EC50 was 0.036 µg/mL (≈ 0.163 µM).

Question: With `C=C1[C@H](O)C[C@H]2[C@@H]3CC[C@H](C)[C@]12CC3(C)C` [SUBEROSENOL B] as the molecule, how does the EC50 read?
Answer: Its EC50 is 0.2 µg/mL (≈ 0.908 µM).

Question: How did the EC50 turn out when `C[C@@H]1CC(=O)[C@@]23[C@@H](C)C(C(=O)O)=C[C@]2(C)CC[C@@H]13` [SUBERGORGIC ACID] was run?
Answer: The EC50 was > 50 µg/mL.

test system: HT-29; assay: Cytotoxicity against human HT29 cells by MTT method; type: functional; details: not given; in short: as §1

Question: How did the ED50 turn out when `C=C1[C@@H](OC(C)=O)C[C@H]2[C@@H]3CC[C@H](C)[C@]12CC3(C)C` [SUBEROSENOL A ACETATE] was run?
Answer: Its ED50 is 3.6 ×10⁻⁴ ug/ml.

Question: How did the ED50 turn out when `C=C1[C@@H](O)C[C@H]2[C@@H]3CC[C@H](C)[C@]12CC3(C)C` [SUBEROSENOL A] was run?
Answer: Its ED50 is <5 ×10⁻⁶ ug/ml.

Question: `C[C@H]1CC[C@H]2[C@@H]3CC(=O)[C@H](C)[C@@]13CC2(C)C` [SUBEROSANONE] was tested. Which ED50 did it give?
Answer: Its ED50 is <5 ×10⁻⁶ ug/ml.

same assay, conditions: Homo sapiens, HT-29; read-out: ED50 (the source's name)

Question: Which EC50 does the source give for `C=C1[C@H](OC(C)=O)C[C@H]2[C@@H]3CC[C@H](C)[C@]12CC3(C)C` [SUBEROSENOL B ACETATE] here?
Answer: The EC50 was 0.005 µg/mL.

Question: Which EC50 does the source give for `C=C1[C@H](O)C[C@H]2[C@@H]3CC[C@H](C)[C@]12CC3(C)C` [SUBEROSENOL B] here?
Answer: Its EC50 is 2.1 µg/mL (≈ 9.53 µM).

Question: For `C[C@@H]1CC(=O)[C@@]23[C@@H](C)C(C(=O)O)=C[C@]2(C)CC[C@@H]13` [SUBERGORGIC ACID], which EC50 is on record?
Answer: The EC50 was > 50 µg/mL.
